Screening results as filed in PubChem.
A selection: hits, their analogues and other compounds. The true share with any hit is near 2.5%.
SENP7 inh = inhibitors of human SENP7 protease; recombinant SENP7, Z-RLRGG-aminoluciferin luminescence, 40 min; 330,000 compounds, 1.5% hits; Q9BQF6; inhibition, % at 5 µM;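 active = inhibition above about 50% at the single test dose, limit read from the data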;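 note: plate controls were DMSO with enzyme for no effect and no enzyme buffer wells for full effect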
SENP8 block-1 = SENP8 protease inhibition | inhibition, % at 10 µM | purified SENP8, Z-RLRGG-aminoluciferin cleavage, luminescence | 330,000 compounds, 1.2% hits; in the data active = inhibition above about 50%
SENP8 block-2 = blocks human SENP8 cleavage of Nedd8 substrate. Q96LD8. recombinant SENP8, Nedd8 substrate fluorescence. inhibition, % at 20 µM. 360,000 compounds, 0.64% hits; in the data active = inhibition mostly above about 40%, no sharp cut-off; inactive = mostly below about 27%
SENP1 inh = blocks the human SENP1 SUMO protease catalytic domain; Q9P0U3; recombinant SENP1 catalytic domain, CyPet-SUMO1-YPet FRET cleavage; inhibition, % at 10 µM; 360,000 compounds, 0.21% hits; AID 624204;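 active = inhibition at least 30% at 10 µM, raw YFP signal under a set limit, fluorescence ratio 0.5 to 1.5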;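 note: 0% = enzyme with DMSO and 100% = no enzyme wells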
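Controls: no-enzyme wells low, DMSO-plus-enzyme wells high control. Test system: human recombinant His6-tagged SENP1 catalytic domain enzyme. Reagent: SFCypet-SUMO1-SFYpet FRET protein substrate, 25 nM final. Doses: one dose per compound, 10 µM, 0.5% DMSO. Detection: FRET, CFP and YFP emission. Timing: 50 min reaction at room temperature.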
SENP6 block = inhibitors of human SENP6 protease | Recombinant SENP6 catalytic domain, aminoluciferin luminescence | inhibition, % at 10 µM | 330,000 compounds, 1.8% hits;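 active = inhibition above about 50% at the single tested dose, limit read from the data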;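 note: plate controls were DMSO wells with enzyme for no effect and DMSO wells lacking enzyme for full effect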
Target sequence (Q9GZR1 628-1112 limits assumed): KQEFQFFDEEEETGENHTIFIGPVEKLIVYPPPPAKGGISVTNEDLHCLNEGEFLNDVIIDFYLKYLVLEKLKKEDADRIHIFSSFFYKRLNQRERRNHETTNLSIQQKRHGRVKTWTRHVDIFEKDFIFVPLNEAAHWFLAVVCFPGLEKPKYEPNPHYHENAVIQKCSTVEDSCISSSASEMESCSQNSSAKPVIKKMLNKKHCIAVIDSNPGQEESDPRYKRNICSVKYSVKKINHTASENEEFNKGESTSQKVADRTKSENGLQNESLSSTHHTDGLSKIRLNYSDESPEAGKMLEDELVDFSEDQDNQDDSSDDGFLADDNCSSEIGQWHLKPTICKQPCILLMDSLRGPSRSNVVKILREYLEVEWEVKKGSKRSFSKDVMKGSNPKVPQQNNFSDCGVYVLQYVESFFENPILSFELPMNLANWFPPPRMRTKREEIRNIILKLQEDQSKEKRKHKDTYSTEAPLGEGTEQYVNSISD
SENP8 conf = human SENP8 inhibition, confirmed. shares compounds with SENP7 inh. Recombinant SENP8, Z-RLRGG-aminoluciferin luminescence, 60 min. inhibition, % at 12.5 µM. 6,200 compounds, 40% hits;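 active = mean inhibition across replicates above about 50%, limit read from the data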
SENP6 conf = confirmation of human SENP6 protease inhibitors | shares compounds with SENP7 inh | recombinant SENP6, Z-RLRGG-aminoluciferin luminescence | inhibition, % at 12.5 µM | 6,200 compounds, 58% hits
SENP7 conf = confirmation of human SENP7 protease inhibitors; shares compounds with SENP7 inh; recombinant SENP7, Z-RLRGG-aminoluciferin luminescence, 40 min; inhibition, % at 12.5 µM; 6,200 compounds, 69% hits
Casp3 select = selectivity test for SENP inhibitors: human caspase-3 inhibition; shares compounds with SENP7 inh; purified caspase-3, Z-DEVD-aminoluciferin luminescence, 60 min; inhibition, % at 12.5 µM; 6,200 compounds, 60% hits; AID 488918;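 active = mean inhibition above about 50%, limit read from the data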;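 note: plate controls were enzyme with DMSO for no effect and wells without caspase-3 for full effect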
SENP luc ctr = counter-screen for SENP inhibitors: luminescence interference; shares compounds with SENP7 inh; Pre-incubated SENP8/Z-RLRGG-aminoluciferin, luciferase luminescence interference; 6,200 compounds, 39% hits; AID 488919; inhibition, % at 12.5 µM;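 active = mean inhibition above about 50% when retested at one dose, limit read from the data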;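 note: plate controls were DMSO wells with completed reaction for no effect and substrate without enzyme for full effect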
The depositor's hits bear a star; . = no result given.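 Rule for the calls, unless noted: active = mean inhibition above about 50% in the one-dose retest (limit read from the data); inactive = the rest.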

SMILES	SENP7 inh	SENP8 block-1	SENP8 block-2	SENP1 inh	SENP6 block	SENP8 conf	SENP6 conf	SENP7 conf	Casp3 select	SENP luc ctr
CCOc1ccc(NC(=O)Nc2ccc(NC(C)=O)cc2)cc1	2	-2	9	2	-8	.	.	.	.	.
NC(=O)c1ccc(NC(=O)c2ccc3c(c2)OCO3)cc1	46	0	12	3	9	.	.	.	.	.
O=c1[nH]c(Nc2ccc(F)cc2)cc2ccccc12	92*	85*	-273	-45	85*	52*	76*	48	10	9
COc1cc(OC)c2c(=O)cc(-c3ccccc3)oc2c1	57*	46	-229	5	59*	64*	61*	82*	77*	68*
Cc1cc(N2Cc3ccccc3C2)ccc1C=O	11	50	-2	0	57*	45	73*	93*	80*	28
O=C(Nc1ccccc1)O/N=C/c1ccc(F)cc1	59*	42	15	3	68*	67*	65*	89*	75*	48
O=C(COC(=O)/C=C/c1ccco1)Nc1cc(S(=O)(=O)N2CCOCC2)ccc1Cl	0	-4	10	-1	-7	.	.	.	.	.
Cc1ccc2cc(C(c3nnnn3CC3CCCO3)N3CCc4ccccc4C3)c(=O)[nH]c2c1 (centres undefined)	86*	74*	-50	-57	7	7	10	0	-3	-3
COc1ccc(/C=N/OC(=O)Nc2ccccc2OC)cc1	81*	72*	18	0	43	20	87*	22	83*	33
O=C(Cc1cccc(NC(=O)C2CCN(S(=O)(=O)c3cccc([N+](=O)[O-])c3)CC2)c1)Nc1cccc(C(=O)N2CCCCC2)c1	.	.	13	2	.	.	.	.	.	.
COc1cccc(CNS(=O)(=O)c2ccc3c(c2)oc(=O)n3C)c1	-15	-6	13	10	2	.	.	.	.	.
CC(C(=O)NC1CCCC1)n1c(-c2ccccn2)nc2ccccc21 (centres undefined)	.	.	-46	2	.	.	.	.	.	.
CCOC(=O)N1CCC(NC(=O)c2csc3c2CCCC3)CC1	11	-17	12	1	-10	.	.	.	.	.
N#C/C(=N\Nc1ccc([N+](=O)[O-])cc1)C(N)=S	92*	91*	47*	10	98*	97*	98*	102*	97*	90*
Cc1cccc(Nc2nc(-c3ccc(F)c(C)c3)cs2)n1	55*	44	11	2	53*	32	60*	76*	21	19
CC(=O)Nc1cc2nn(-c3ccccc3)nc2cc1C	77*	72*	-421	-8	78*	26	45	87*	79*	26
Cc1ccc(C(=O)C2CCN(CC(=O)Nc3nc(C)cs3)CC2)cc1	-7	-2	2	-5	-4	.	.	.	.	.
CC(C)NC(=O)c1ccc2c3n(nc2c1)-c1ccccc1CO3	78*	78*	-112	-2	77*	88*	87*	98*	94*	81*
COc1ccc(OC(=O)Nc2ccccc2)cc1	-8	83*	10	2	82*	2	88*	100*	92*	86*
O=S(=O)(c1cccs1)N1CCCCC1	.	.	19	1	.	.	.	.	.	.
Cc1cc(=O)n2[nH]c(N)c(N=Nc3ccccc3)c2n1	.	.	16	1	.	.	.	.	.	.
CCn1c(=O)c(C(=O)NCc2ccccc2OC)c(O)c2ccccc21	5	7	-14	3	-13	.	.	.	.	.
O=C(Nc1ccc(CSc2ccccc2)cc1)c1ccco1	89*	69*	0	2	84*	7	63*	95*	72*	38
CCOC(=O)C1(CCCc2ccccc2)CCN(C(=O)CCc2cnn(C)c2)CC1	-7	-2	15	4	-8	.	.	.	.	.
CCOc1ccc(C(=O)N/N=C/c2ccc(SC)cc2)cc1	2	2	-144	3	-7	.	.	.	.	.
SMILES	SENP7 inh	SENP8 block-1	SENP8 block-2	SENP1 inh	SENP6 block	SENP8 conf	SENP6 conf	SENP7 conf	Casp3 select	SENP luc ctr
COc1ccc(NC(=O)c2cc3ccccc3o2)cc1	33	35	12	1	64*	44	35	71*	50*	9
O=C1/C(=C/c2cccnc2)SC(=S)N1CC1CCCO1 (centres undefined)	6	-1	13	2	3	.	.	.	.	.
COc1ccc(NC(=O)c2cccc(OC(F)F)c2)cc1Cl	80*	64*	12	1	76*	9	76*	94*	60*	68*
O=c1c2ccccc2oc2cc(C#CC3(O)CCCCC3)ccc12	99*	95*	11	1	98*	98*	99*	102*	94*	75*
COC(=O)CSc1nnc(-c2sc3ccccc3c2Cl)o1	56*	28	-306	-5	70*	-5	-3	5	9	2
CN(CC(=O)Nc1cccc(F)c1)C(=O)c1ccc(COc2ccccc2)o1	-3	4	-5	0	-15	.	.	.	.	.
CCCCn1nnnc1NCc1ccc(C)s1	-11	-2	27	2	0	.	.	.	.	.
O=c1[nH]c(Nc2ccccc2Cl)cc2ccccc12	92*	96*	-492	-70	99*	57*	86*	69*	27	-2
O=C(/C=C/c1ccco1)Nc1cc(Cl)ccc1C(=O)O	7	56*	-44	-1	73*	72*	71*	88*	70*	75*
CCCC(=O)Nc1ccc(C2C(=O)c3ccccc3C2=O)cc1	-4	56*	4	-1	75*	38	80*	94*	93*	80*
O=C(Nc1cc(C(F)(F)F)ccc1Cl)C(Sc1nnc(-c2cccs2)o1)c1ccccc1 (centres undefined)	24	76*	18	-3	81*	44	40	38	13	27
CCOC(=O)c1ccc(NC(=O)c2ccnn2C)cc1	58*	59*	9	1	68*	6	11	14	6	7
O=C(O)c1ccc(Nc2ccc([N+](=O)[O-])c3nonc23)cc1	68*	81*	32	11	85*	89*	85*	97*	72*	82*
